Measurements pooled from the literature.
Each line is one published result; the experiments were not run side by side.

CCCCCCOc1ccc2c(=O)c3c([nH]c2c1)CCCC3  half-life (metabolic stability; human, liver microsomes; 1 µM, pH 7.4): 0.25 h
COC1=CC(c2ccc[nH]2)=N/C1=C\c1[nH]c(Cc2ccc(OC(F)(F)F)cc2)cc1Cc1ccc(OC(F)(F)F)cc1  MRT(0-t) (male CD-1 mouse, plasma; oral, 40 mg/kg, single dose): 23.1 h
O=c1c2c([nH]c3cc(OCc4ccc(OC(F)(F)F)cc4)ccc13)CCCC2  half-life (metabolic stability; human, liver microsomes; 1 µM, pH 7.4): 0.627 h
CCOC(=O)C1=C(CN2CCC[C@@H]2C(=O)Nc2ccc(B(O)O)cc2)NC(c2nccs2)=N[C@H]1c1ccc(F)cc1Br  MRT(0-inf) (CD-1 mouse, plasma; intravenous, 2 mg/kg): 0.57 h
CC[C@H](C)[C@H](NC(=O)[C@@H]1CCCN1C(=O)CNC(=O)[C@H](Cc1ccccc1)NC(=O)[C@H](CC(N)=O)NC(=O)[C@H](CC(N)=O)NC(=O)[C@H](CO)NC(=O)[C@H](CO)NC(=O)[C@H](Cc1c[nH]cn1)NC(=O)[C@H](CCCNC(=N)N)NC(=O)[C@H](CC(C)C)NC(=O)[C@H](Cc1ccccc1)NC(=O)[C@H](CCC(=O)O)NC(=O)[C@H](C)NC(=O)[C@H](CC(C)C)NC(=O)[C@H](CCCNC(=N)N)NC(=O)[C@H](CCC(N)=O)NC(=O)[C@@H](NC(=O)[C@H](C)NC(=O)[C@@H]1CSSC[C@H](NC(=O)[C@H](CCCCN)NC(=O)CC[C@H](NC(=O)CCCCCCCCCCCCCCCCCCC(=O)O)C(=O)O)C(=O)N[C@@H](CC(N)=O)C(=O)N[C@@H]([C@@H](C)O)C(=O)N[C@@H](C)C(=O)N[C@@H]([C@@H](C)O)C(=O)N1)[C@@H](C)O)C(=O)N[C@@H](CC(C)C)C(=O)N1CCC[C@H]1C(=O)N1CCC[C@H]1C(=O)N[C@H](C(=O)N[C@@H](CC(N)=O)C(=O)N[C@H](C(=O)NCC(=O)N[C@@H](CO)C(=O)N[C@@H](CC(N)=O)C(=O)N[C@H](C(=O)N1CCC[C@H]1C(N)=O)[C@@H](C)O)C(C)C)[C@@H](C)O  AUC(0-inf) (cynomolgus monkey, plasma; subcutaneous, 20 nmol/kg, single dose): 39.3 µM·h
CCN(CC)CCNC(=O)c1c(C)[nH]c(/C=C2\C(=O)Nc3ccc(F)cc32)c1C  half-life (metabolic stability; human, liver microsomes; 1 µM, pH 7.4): 0.458 h
OCc1nc2ccc(NCc3ccc(C(F)(F)F)cc3)cc2[nH]1  MRT(0-inf) (male BALB/c mouse, plasma; oral, 10 mg/kg): 1.9 h
COC1=CC(c2ccc[nH]2)=N/C1=C\c1cc(Cc2ccc(OC(F)(F)F)cc2)c(C)[nH]1.Cl  MRT(0-t) (male CD-1 mouse, liver; oral, 40 mg/kg, single dose): 34.8 h
Cc1nc2ccc(OCc3ccc(C(F)(F)F)cc3)cc2[nH]1  MRT(0-inf) (male BALB/c mouse, plasma; intravenous, 1 mg/kg): 1.54 h
NCc1cc2c(cc1F)C(=O)N(C1CCC(=O)NC1=O)C2 (stereo not shown)  AUC(0-inf) (male cynomolgus monkey, plasma; oral, 0.3 mg/kg): 5.5 ng·h/mL
